Reference: ChEMBL document CHEMBL1122494, “New selenium-75 labeled radiopharmaceuticals: selenonium analogues of dopamine” (J Med Chem, 1983)

What was measured:
Type in all cases: ADME, organism-based
Rattus norvegicus [1] = experiment: Distribution of Se-75 activity in Lung of female Sprague-Dawley Rat 5 min after iv administration of compound; details: in vivo
Outline: (§1)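 Female Sprague-Dawley rats (100-300 g), five per group, got [75Se]selenonium salt in 0.2 mL saline (5-6 μCi) by lateral tail vein. They were killed by cardioectomy under chloroform anesthesia at the stated time. A sample of the large organ was weighed and gamma counted, and counts were converted to % injected dose/g. Values are mean and SEM of five.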

Rattus norvegicus [2] = experiment: Distribution of Se-75 activity in Adrenal of female Sprague-Dawley Rat 120 min after iv administration compound; details: in vivo, 2 h
Outline: (§2)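 Female Sprague-Dawley rats (100-300 g), five per group, got [75Se]selenonium salt by lateral tail vein: 0.2 mL saline with 5-6 μCi. Groups were killed by cardioectomy under chloroform anesthesia at the set times. The organ was taken intact, rinsed with saline, blotted, weighed and gamma counted. Values are % injected dose/g, mean and SEM of five.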

Rattus norvegicus [3] = experiment: Distribution of Se-75 activity in Adrenal of female Sprague-Dawley Rat 240 min after iv administration compound; details: in vivo, 4 h; outline: as §2
Rattus norvegicus [4] = experiment: Distribution of Se-75 activity in Heart of female Sprague-Dawley Rat 120 min after iv administration compound; details: in vivo, 2 h; outline: as §2
Rattus norvegicus [5] = experiment: Distribution of Se-75 activity in Heart of female Sprague-Dawley Rat 240 min after iv administration compound; details: in vivo, 4 h; outline: as §2
Rattus norvegicus [6] = experiment: Distribution of Se-75 activity in blood of female Sprague-Dawley Rat 120 min after iv administration of compound; details: in vivo, 2 h
Outline: (§3)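 Tail-vein injection of 5-6 μCi [75Se]selenonium salt in 0.2 mL saline into female Sprague-Dawley rats (100-300 g), five per group. Rats were killed by cardioectomy under chloroform anesthesia at the time point. Radioactivity was gamma counted and expressed as % injected dose/g, mean and SEM of five.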

Rattus norvegicus [7] = experiment: Distribution of Se-75 activity in Brain of female Sprague-Dawley Rat 240 min after iv administration compound; details: in vivo, 4 h
Rattus norvegicus [8] = experiment: Distribution of Se-75 activity in Brain of female Sprague-Dawley Rat 30 min after iv administration of compound; details: in vivo, 0.5 h
Rattus norvegicus [9] = experiment: Distribution of Se-75 activity in Heart of female Sprague-Dawley Rat 5 min after iv administration of compound; details: in vivo; outline: as §2
Rattus norvegicus [10] = experiment: Distribution of Se-75 activity in Kidney of female Sprague-Dawley Rat 120 min after iv administration compound; details: in vivo, 2 h; outline: as §2
Rattus norvegicus [11] = experiment: Distribution of Se-75 activity in Kidney of female Sprague-Dawley Rat 240 min after iv administration compound; details: in vivo, 4 h; outline: as §2
Rattus norvegicus [12] = experiment: Distribution of Se-75 activity in Liver of female Sprague-Dawley Rat 5 min after iv administration of compound; details: in vivo; outline: as §1
Rattus norvegicus [13] = experiment: Distribution of Se-75 activity in Liver of female Sprague-Dawley Rat 60 min after iv administration of dcompound; details: in vivo, 1 h; outline: as §1
Rattus norvegicus [14] = experiment: Distribution of Se-75 activity in Lung of female Sprague-Dawley Rat 120 min after iv administration compound; details: in vivo, 2 h; outline: as §1
Rattus norvegicus [15] = experiment: Distribution of Se-75 activity in Lung of female Sprague-Dawley Rat 15 min after iv administration of compound; details: in vivo, 0.25 h; outline: as §1
Rattus norvegicus [16] = experiment: Distribution of Se-75 activity in Lung of female Sprague-Dawley Rat 240 min after iv administration compound; details: in vivo, 4 h; outline: as §1
Rattus norvegicus [17] = experiment: Tissue radioactivity ratio in Heart to Blood 240 min after Intravenous Injection in rats; details: other tissue, 4 h
Outline: (§4)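 Same rat biodistribution: female Sprague-Dawley rats (100-300 g), 5-6 μCi [75Se]selenonium salt in 0.2 mL saline iv by tail vein, five per time point, killed by cardioectomy under chloroform. Ratios are tissue-to-tissue quotients of gamma-counted % injected dose per gram in each organ (adrenal, heart, kidney, liver, blood).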

Rattus norvegicus [18] = experiment: Tissue radioactivity ratio in Heart to Blood 5 min after Intravenous Injection in rats; details: other tissue; outline: as §4
Rattus norvegicus [19] = experiment: Tissue radioactivity ratio in Heart to Blood 60 min after Intravenous Injection in rats; details: other tissue, 1 h; outline: as §4
Rattus norvegicus [20] = experiment: Tissue radioactivity ratio in adrenal to Kidney 120 min after Intravenous Injection in rats; details: in vivo, 2 h; outline: as §4
Rattus norvegicus [21] = experiment: Tissue radioactivity ratio in adrenal to Kidney 30 min after Intravenous Injection in rats; details: in vivo, 0.5 h; outline: as §4
Rattus norvegicus [22] = experiment: Tissue radioactivity ratio in adrenal to blood 120 min after Intravenous Injection in rats; details: other tissue, 2 h; outline: as §4
Rattus norvegicus [23] = experiment: Tissue radioactivity ratio in adrenal to blood 15 min after Intravenous Injection in rats; details: other tissue, 0.25 h; outline: as §4
Rattus norvegicus [24] = experiment: Tissue radioactivity ratio in adrenal to blood 240 min after Intravenous Injection in rats; details: other tissue, 4 h; outline: as §4
Rattus norvegicus [25] = experiment: Distribution of Se-75 activity in Brain of female Sprague-Dawley Rat 120 min after iv administration compound; details: in vivo, 2 h
Rattus norvegicus [26] = experiment: Distribution of Se-75 activity in blood of female Sprague-Dawley Rat 120 min after iv administration compound; details: in vivo, 2 h; outline: as §3
Rattus norvegicus [27] = experiment: Distribution of Se-75 activity in Adrenal of female Sprague-Dawley Rat 120 min after iv administration of compound; details: in vivo, 2 h; outline: as §2
Rattus norvegicus [28] = experiment: Distribution of Se-75 activity in Adrenal of female Sprague-Dawley Rat 240 min after iv administration of compound; details: in vivo, 4 h; outline: as §2
Rattus norvegicus [29] = experiment: Distribution of Se-75 activity in Brain of female Sprague-Dawley Rat 120 min after iv administration of compound; details: in vivo, 2 h
Rattus norvegicus [30] = experiment: Distribution of Se-75 activity in Brain of female Sprague-Dawley Rat 240 min after iv administration of compound; details: in vivo, 4 h
Rattus norvegicus [31] = experiment: Distribution of Se-75 activity in Heart of female Sprague-Dawley Rat 120 min after iv administration of compound; details: in vivo, 2 h; outline: as §2
Rattus norvegicus [32] = experiment: Distribution of Se-75 activity in Heart of female Sprague-Dawley Rat 240 min after iv administration of dose 5 uCi/0.2 mL; details: in vivo, 4 h; outline: as §2
Rattus norvegicus [33] = experiment: Distribution of Se-75 activity in Kidney of female Sprague-Dawley Rat 120 min after iv administration of compound; details: in vivo, 2 h; outline: as §2
Rattus norvegicus [34] = experiment: Distribution of Se-75 activity in Kidney of female Sprague-Dawley Rat 240 min after iv administration of compound; details: in vivo, 4 h; outline: as §2
Rattus norvegicus [35] = experiment: Distribution of Se-75 activity in Liver of female Sprague-Dawley Rat 60 min after iv administration of compound; details: in vivo, 1 h; outline: as §1
Rattus norvegicus [36] = experiment: Distribution of Se-75 activity in Lung of female Sprague-Dawley Rat 120 min after iv administration of compound; details: in vivo, 2 h; outline: as §1
Rattus norvegicus [37] = experiment: Distribution of Se-75 activity in Lung of female Sprague-Dawley Rat 240 min after iv administration of compound; details: in vivo, 4 h; outline: as §1

Compound: COc1ccc(CC[Se+](C)C)cc1OC.[I-]
- Dose/g (Rattus norvegicus [1]): 1.44%
- Dose/g (Rattus norvegicus [2]): 0.74%
- Dose/g (Rattus norvegicus [3]): 0.64%
- Dose/g (Rattus norvegicus [4]): 0.17%
- Dose/g (Rattus norvegicus [5]): 0.06%
- Dose/g (Rattus norvegicus [6]): 0.08%
- Dose/g (Rattus norvegicus [7]): 0%
- Dose/g (Rattus norvegicus [8]): 0.02%
- Dose/g (Rattus norvegicus [9]): 2.38%
- Dose/g (Rattus norvegicus [10]): 0.33%
- Dose/g (Rattus norvegicus [11]): 0.16%
- Dose/g (Rattus norvegicus [12]): 2.48%
- Dose/g (Rattus norvegicus [13]): 0.62%
- Dose/g (Rattus norvegicus [14]): 0.19%
- Dose/g (Rattus norvegicus [15]): 0.097%
- Dose/g (Rattus norvegicus [16]): 0.07%
- Ratio (Rattus norvegicus [17]): 2
- Ratio (Rattus norvegicus [18]): 7
- Ratio (Rattus norvegicus [19]): 2.25
- Ratio (Rattus norvegicus [20]): 2.24
- Ratio (Rattus norvegicus [21]): 0.95
- Ratio (Rattus norvegicus [22]): 9.25
- Ratio (Rattus norvegicus [23]): 3.39
- Ratio (Rattus norvegicus [24]): 21.33
- Dose/g (Rattus norvegicus [25]): 0.01%

Compound: C[Se+](C)CCc1ccc(O)c(O)c1.[Cl-]
- Dose/g (Rattus norvegicus [1]): 1.25%
- Dose/g (Rattus norvegicus [26]): 0.08%
- Dose/g (Rattus norvegicus [27]): 0.73%
- Dose/g (Rattus norvegicus [28]): 0.59%
- Dose/g (Rattus norvegicus [29]): 0%
- Dose/g (Rattus norvegicus [30]): 0%
- Dose/g (Rattus norvegicus [8]): 0.01%
- Dose/g (Rattus norvegicus [31]): 0.21%
- Dose/g (Rattus norvegicus [32]): 0.16%
- Dose/g (Rattus norvegicus [9]): 2.37%
- Dose/g (Rattus norvegicus [33]): 0.29%
- Dose/g (Rattus norvegicus [34]): 0.18%
- Dose/g (Rattus norvegicus [12]): 1.86%
- Dose/g (Rattus norvegicus [35]): 0.8%
- Dose/g (Rattus norvegicus [36]): 0.2%
- Dose/g (Rattus norvegicus [15]): 1.14%
- Dose/g (Rattus norvegicus [37]): 0.09%
- Ratio (Rattus norvegicus [17]): 3.2
- Ratio (Rattus norvegicus [18]): 6.77
- Ratio (Rattus norvegicus [19]): 2.55
- Ratio (Rattus norvegicus [20]): 2.52
- Ratio (Rattus norvegicus [21]): 0.81
- Ratio (Rattus norvegicus [22]): 9.12
- Ratio (Rattus norvegicus [23]): 2.9
- Ratio (Rattus norvegicus [24]): 11.8
